The source of these data is ChEMBL document CHEMBL4400539, “Discovery of a Novel Chemotype of Histone Lysine Methyltransferase EHMT1/2 (GLP/G9a) Inhibitors: Rational Design, Synthesis, Biological Evaluation, and Co-crystal Structure” (J Med Chem, 2019).

The structures appear in SMILES notation. pKi: −log10 of the molar value.

Data set [1] has as its target T1, Histone-lysine N-methyltransferase EHMT2 (Homo sapiens) (UniProt Q96KQ7).
T1 sequence (whole entry): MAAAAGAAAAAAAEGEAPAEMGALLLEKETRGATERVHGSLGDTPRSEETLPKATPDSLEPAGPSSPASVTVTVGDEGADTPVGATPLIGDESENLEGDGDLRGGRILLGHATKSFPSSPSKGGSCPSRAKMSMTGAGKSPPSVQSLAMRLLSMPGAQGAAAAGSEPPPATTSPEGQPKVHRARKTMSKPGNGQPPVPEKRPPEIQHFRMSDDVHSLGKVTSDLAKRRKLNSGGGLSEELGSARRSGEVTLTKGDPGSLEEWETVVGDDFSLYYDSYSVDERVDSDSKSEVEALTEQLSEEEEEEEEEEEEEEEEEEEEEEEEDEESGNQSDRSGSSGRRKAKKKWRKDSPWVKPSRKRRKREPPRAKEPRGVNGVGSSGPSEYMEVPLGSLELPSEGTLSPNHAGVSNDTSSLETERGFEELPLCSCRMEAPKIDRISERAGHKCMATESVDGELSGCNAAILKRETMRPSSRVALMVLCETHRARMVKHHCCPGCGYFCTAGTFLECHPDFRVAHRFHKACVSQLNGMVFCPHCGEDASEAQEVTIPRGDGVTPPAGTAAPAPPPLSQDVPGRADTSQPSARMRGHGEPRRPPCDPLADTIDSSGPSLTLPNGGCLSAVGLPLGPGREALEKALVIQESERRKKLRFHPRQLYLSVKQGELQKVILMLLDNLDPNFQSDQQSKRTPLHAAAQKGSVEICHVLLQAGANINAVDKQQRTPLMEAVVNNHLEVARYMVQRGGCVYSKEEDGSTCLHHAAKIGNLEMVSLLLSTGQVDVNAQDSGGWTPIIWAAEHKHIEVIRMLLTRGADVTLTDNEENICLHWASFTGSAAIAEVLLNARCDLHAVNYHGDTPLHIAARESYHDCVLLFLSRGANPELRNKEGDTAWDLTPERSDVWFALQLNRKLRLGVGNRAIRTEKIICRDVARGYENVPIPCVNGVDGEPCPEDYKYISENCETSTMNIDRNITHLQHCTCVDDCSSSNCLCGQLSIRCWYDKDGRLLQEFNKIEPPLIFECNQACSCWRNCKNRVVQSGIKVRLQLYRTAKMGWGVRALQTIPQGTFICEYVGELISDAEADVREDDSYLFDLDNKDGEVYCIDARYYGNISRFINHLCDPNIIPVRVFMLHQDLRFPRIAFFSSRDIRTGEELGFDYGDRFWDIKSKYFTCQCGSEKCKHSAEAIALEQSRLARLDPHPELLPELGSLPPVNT
In words: Inhibition of recombinant human G9a at 25 uM using biotinylated-Histone H3 peptide (1 to 21 residues) after 30 mins by AlphaLISA assay relative to control. The gist of the method: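 G9a AlphaLISA at fixed 10 or 25 μM compound: human recombinant G9a 1 nM, 30 min preincubation, then biotinylated H3(1–21) 100 nM plus SAM 15 μM for 30 min at room temperature, pH 8.8 Tris buffer with 0.01% Tween-20; anti-H3K9me2 acceptor and streptavidin donor beads; percent of DMSO control.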

For data set [2], the target named is T2, Histone-lysine N-methyltransferase EHMT1 (Homo sapiens) (UniProt Q9H9B1).
T2 sequence (whole entry): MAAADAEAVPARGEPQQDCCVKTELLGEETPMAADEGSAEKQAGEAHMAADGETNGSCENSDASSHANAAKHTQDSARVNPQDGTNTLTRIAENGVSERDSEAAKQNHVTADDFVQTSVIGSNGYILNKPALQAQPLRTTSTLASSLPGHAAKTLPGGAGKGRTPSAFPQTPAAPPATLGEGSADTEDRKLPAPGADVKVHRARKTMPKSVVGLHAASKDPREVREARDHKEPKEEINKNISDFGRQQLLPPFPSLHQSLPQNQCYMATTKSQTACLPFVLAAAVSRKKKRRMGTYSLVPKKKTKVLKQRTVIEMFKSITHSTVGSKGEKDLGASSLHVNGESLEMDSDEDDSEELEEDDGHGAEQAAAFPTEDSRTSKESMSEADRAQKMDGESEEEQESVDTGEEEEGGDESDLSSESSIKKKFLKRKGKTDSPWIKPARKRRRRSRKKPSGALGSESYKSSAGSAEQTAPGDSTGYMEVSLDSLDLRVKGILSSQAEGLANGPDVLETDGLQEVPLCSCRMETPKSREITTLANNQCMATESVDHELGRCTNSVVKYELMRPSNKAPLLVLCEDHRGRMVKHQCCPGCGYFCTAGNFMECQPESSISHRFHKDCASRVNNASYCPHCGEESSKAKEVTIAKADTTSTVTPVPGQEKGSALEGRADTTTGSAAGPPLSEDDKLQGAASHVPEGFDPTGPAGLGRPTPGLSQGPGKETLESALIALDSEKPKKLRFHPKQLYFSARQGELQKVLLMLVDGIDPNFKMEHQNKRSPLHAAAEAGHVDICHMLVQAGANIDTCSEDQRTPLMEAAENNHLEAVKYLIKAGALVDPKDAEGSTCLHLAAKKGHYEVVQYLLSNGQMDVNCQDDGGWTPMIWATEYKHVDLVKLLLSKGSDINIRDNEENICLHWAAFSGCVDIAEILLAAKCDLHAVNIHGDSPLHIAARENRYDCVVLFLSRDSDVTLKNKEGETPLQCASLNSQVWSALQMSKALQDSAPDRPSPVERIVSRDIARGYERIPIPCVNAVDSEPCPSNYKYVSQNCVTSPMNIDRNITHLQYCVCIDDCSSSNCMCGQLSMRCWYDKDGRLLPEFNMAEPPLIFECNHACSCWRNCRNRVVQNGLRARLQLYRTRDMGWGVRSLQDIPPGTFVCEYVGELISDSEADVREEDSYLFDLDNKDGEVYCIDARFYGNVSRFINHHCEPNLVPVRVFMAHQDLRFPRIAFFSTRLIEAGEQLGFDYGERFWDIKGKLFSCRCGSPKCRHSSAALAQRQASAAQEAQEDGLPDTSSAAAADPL
In words: Inhibition of recombinant human GLP at 10 uM using biotinylated-Histone H3 peptide (1 to 21 residues) after 30 mins by AlphaLISA assay relative to control.

A short description of data set [3]: Apparent permeability of the compound after 24 hrs by PAMPA. The data set is classed as ADME.
Data set [4] deals with T3, Histone-lysine N-methyltransferase EHMT2 (Homo sapiens, UniProt Q96KQ7).
T3 sequence (Q96KQ7 whole entry): T1 sequence (whole entry)
In words: Non-competitive inhibition of recombinant human G9a using biotinylated-Histone H3 peptide (1 to 21 residues) as substrate after 30 mins in presence of varying concentration of SAM by Lineweaver-Burk plot analysis.

For `COc1cc2c(cc1OCCCN1CCCC1)N=C(C1CCCCC1)CN=C2NC1CCN(C(C)C)CC1`, the results for the inhibition in data set [1] and in data set [2] were 98% and 95%, respectively. For the same compound, in data set [3], the Papp is 4.8 ×10⁻⁷ cm/s. In addition, in data set [4], the pKi is 8.44.
